Reference: ChEMBL document CHEMBL4425187, “A new class of flavonol-based anti-prostate cancer agents: Design, synthesis, and evaluation in cell models” (Bioorg Med Chem Lett, 2016)

Legend:
[1] = system: PC-3; experiment: Potency index, ratio of IC50 for 3',4'-dimethoxyflavonol to IC50 for test compound against human PC3 cells; type: functional
Procedure, shortened: (§1)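 IC50 from WST-1 proliferation assay in PC-3 (androgen-insensitive) and LNCaP (androgen-sensitive) cells after 3-day exposure at five concentrations, DMSO vehicle control, quercetin positive control. IC50 derived from dose-response curves, mean ± SEM. The index is the parent flavonol IC50 divided by the test compound IC50.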

[2] = system: LNCaP; experiment: Potency index, ratio of IC50 for 3',4'-dimethoxyflavonol to IC50 for test compound against human LNCAP cells; type: functional; procedure, shortened: as §1
[3] = system: PC-3; experiment: Induction of apoptosis is human PC3 cells assessed as late apoptotic/necrotic cells at 30 uM after 16 hrs by F2N12S/CYTOX AADvanced double-staining based by flow cytometry (reference value: 9%); type: functional
[4] = system: PC-3; experiment: Induction of apoptosis is human PC3 cells assessed as early apoptotic cells at 50 uM after 16 hrs by F2N12S/CYTOX AADvanced double-staining based by flow cytometry (reference value: 3%); type: functional
[5] = system: PC-3; experiment: Induction of apoptosis is human PC3 cells assessed as live cells at 1 uM after 16 hrs by F2N12S/CYTOX AADvanced double-staining based by flow cytometry (reference value: 88%); type: functional
[6] = system: PC-3; experiment: Induction of apoptosis is human PC3 cells assessed as early apoptotic cells at 100 uM after 16 hrs byF2N12S/CYTOX AADvanced double-staining based by flow cytometry (reference value: 3%); type: functional
[7] = system: PC-3; experiment: Cell cycle arrest in human PC3 cells assessed as accumulation in G2/M phase at 10 uM after 20 hrs by propidium iodide staining-based flow cytometry (reference value: 17.4%); type: functional
[8] = system: PC-3; experiment: Cell cycle arrest in human PC3 cells assessed as accumulation in G0/G1 phase at 10 uM after 20 hrs by propidium iodide staining-based flow cytometry (reference value: 63.7%); type: functional
[9] = system: PC-3; experiment: Induction of apoptosis is human PC3 cells assessed as live cells at 5 uM after 16 hrs by F2N12S/CYTOX AADvanced double-staining based by flow cytometry (reference value: 88%); type: functional
[10] = system: PC-3; experiment: Induction of apoptosis is human PC3 cells assessed as early apoptotic cells at 30 uM after 16 hrs by F2N12S/CYTOX AADvanced double-staining based by flow cytometry (reference value: 3%); type: functional
[11] = system: PC-3; experiment: Cell cycle arrest in human PC3 cells assessed as accumulation in G0/G1 phase at 10 uM after 24 hrs by propidium iodide staining-based flow cytometry (reference value: 69.4%); type: functional
[12] = system: PC-3; experiment: Induction of apoptosis is human PC3 cells assessed as live cells at 100 uM after 16 hrs by F2N12S/CYTOX AADvanced double-staining based by flow cytometry (reference value: 88%); type: functional
[13] = system: PC-3; experiment: Induction of apoptosis is human PC3 cells assessed as live cells at 10 uM after 16 hrs by F2N12S/CYTOX AADvanced double-staining based by flow cytometry (reference value: 88%); type: functional
[14] = system: PC-3; experiment: Cell cycle arrest in human PC3 cells assessed as accumulation in G2/M phase at 10 uM after 24 hrs by propidium iodide staining-based flow cytometry (reference value: 16%); type: functional
[15] = system: PC-3; experiment: Induction of apoptosis is human PC3 cells assessed as live cells at 20 uM after 16 hrs by F2N12S/CYTOX AADvanced double-staining based by flow cytometry (reference value: 88%); type: functional
[16] = system: PC-3; experiment: Induction of apoptosis is human PC3 cells assessed as early apoptotic cells at 1 uM after 16 hrs by F2N12S/CYTOX AADvanced double-staining based by flow cytometry (reference value: 3%); type: functional
[17] = system: PC-3; experiment: Induction of apoptosis is human PC3 cells assessed as late apoptotic/necrotic cells at 50 uM after 16 hrs by F2N12S/CYTOX AADvanced double-staining based by flow cytometry (reference value: 9%); type: functional
[18] = system: PWR-1E; experiment: Cytotoxicity against human PWR-1E cells assessed as inhibition of cell proliferation at 10 to 50 uM after 3 days by WST1 assay; type: cell-based; settings: 72 h
[19] = system: PC-3; experiment: Induction of apoptosis is human PC3 cells assessed as early apoptotic cells after 16 hrs by F2N12S/CYTOX AADvanced double-staining based by flow cytometry relative to control; type: functional, cell-based
[20] = system: PC-3; experiment: Induction of apoptosis is human PC3 cells assessed as live cells at 50 uM after 16 hrs by F2N12S/CYTOX AADvanced double-staining based by flow cytometry (reference value: 88%); type: functional
[21] = system: PC-3; experiment: Induction of apoptosis is human PC3 cells assessed as late apoptotic/necrotic cells at 5 uM after 16 hrs by F2N12S/CYTOX AADvanced double-staining based by flow cytometry (reference value: 9%); type: functional
[22] = system: PC-3; experiment: Induction of apoptosis is human PC3 cells assessed as late apoptotic/necrotic cells at 100 uM after 16 hrs by F2N12S/CYTOX AADvanced double-staining based by flow cytometry (reference value: 9%); type: functional
[23] = system: PC-3; experiment: Induction of apoptosis is human PC3 cells assessed as late apoptotic/necrotic cells at 1 uM after 16 hrs by F2N12S/CYTOX AADvanced double-staining based by flow cytometry (reference value: 9%); type: functional
[24] = system: PC-3; experiment: Induction of apoptosis is human PC3 cells assessed as live cells at 30 uM after 16 hrs by F2N12S/CYTOX AADvanced double-staining based by flow cytometry (reference value: 88%); type: functional

## CCOc1c(-c2ccc(OC)c(OC)c2)oc2ccccc2c1=O
[1]
  Ratio IC50: 30
[2]
  Ratio IC50: 21

## CCCCCCOc1c(-c2ccc(OC)c(OC)c2)oc2ccccc2c1=O
[1]
  Ratio IC50: 29
[2]
  Ratio IC50: 16

## CCCCCOc1c(-c2ccc(OC)c(OC)c2)oc2ccccc2c1=O
[1]
  Ratio IC50: 24
[2]
  Ratio IC50: 14

## CCCCN(CCCC)CCCCCOc1c(-c2ccc(OC)c(OC)c2)oc2ccccc2c1=O
[1]
  Ratio IC50: 102
[2]
  Ratio IC50: 41

## COc1ccc(-c2oc3ccccc3c(=O)c2OCCCCCN2CCOCC2)cc1OC
[1]
  Ratio IC50: 91
[2]
  Ratio IC50: 26

## COc1ccc(-c2oc3ccccc3c(=O)c2OC)cc1OC
[1]
  Ratio IC50: 14
[2]
  Ratio IC50: 12.5

## CCCOc1c(-c2ccc(OC)c(OC)c2)oc2ccccc2c1=O
[1]
  Ratio IC50: 41
[2]
  Ratio IC50: 32

## CCCCCCCOc1c(-c2ccc(OC)c(OC)c2)oc2ccccc2c1=O
[1]
  Ratio IC50: 5
[2]
  Ratio IC50: 5

## CCCCN(CCCC)CCCOc1c(-c2ccc(OC)c(OC)c2)oc2ccccc2c1=O
[3]
  Activity: 5%
[4]
  Activity: 88%
[5]
  Activity: 89%
[1]
  Ratio IC50: 292
[2]
  Ratio IC50: 84
[6]
  Activity: 39%
[7]
  Activity: 32%
[8]
  Activity: 53.8%
[9]
  Activity: 50%
[10]
  Activity: 94%
[11]
  Activity: 61.3%
[12]
  Activity: 0%
[13]
  Activity: 15%
[14]
  Activity: 25.1%
[15]
  Activity: 3%
[16]
  Activity: 4%
[17]
  Activity: 11%
[18]
  Activity: Non-Toxic
[19]
  Activity: Dose-dependent effect
[20]
  Activity: 0%
[21]
  Activity: 5%
[22]
  Activity: 61%
[23]
  Activity: 6%
[24]
  Activity: 1%

## CCCCOc1c(-c2ccc(OC)c(OC)c2)oc2ccccc2c1=O
[1]
  Ratio IC50: 24
[2]
  Ratio IC50: 25

## CCCCN(CCCC)CCCCOc1c(-c2ccc(OC)c(OC)c2)oc2ccccc2c1=O
[1]
  Ratio IC50: 152
[2]
  Ratio IC50: 47

## COc1ccc(-c2oc3ccccc3c(=O)c2OCCCCN2CCOCC2)cc1OC
[1]
  Ratio IC50: 45
[2]
  Ratio IC50: 24

## COc1ccc(-c2oc3ccccc3c(=O)c2OC(C)C)cc1OC
[1]
  Ratio IC50: 12
[2]
  Ratio IC50: 20

## COc1ccc(-c2oc3ccccc3c(=O)c2O)cc1OC [3-HYDROXY-3',4'-DIMETHOXYFLAVONE]
[18]
  Activity: Non-Toxic

## COc1ccc(-c2oc3ccccc3c(=O)c2OCCCN2CCOCC2)cc1OC
[1]
  Ratio IC50: 38
[2]
  Ratio IC50: 14
